According to ChEMBL document CHEMBL3862011, “Neuroprotective effects of benzyloxy substituted small molecule monoamine oxidase B inhibitors in Parkinson's disease” (Bioorg Med Chem, 2016):

Experiments:
[1] = Neuroprotective activity against rotenone-induced toxicity in rat PC12 cells assessed as cell survival at 20 uM preincubated for 24 hrs followed by rotenone addition measured after 24 hrs by MTT assay relative to control; type: functional; conditions: PC-12, read-out: Survival
Outline: (§1)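 PC12 cells seeded 5×10^3/well, after 24 h given compound at 20 μM for 24 h at 37 °C, then exposed to 6-OHDA (40 μM) or rotenone (1 μM) for 24 h. […] Mean ± SEM of three independent experiments.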

[2] = Neuroprotective activity against 6-OHDA-induced toxicity in rat PC12 cells assessed as cell survival at 20 uM preincubated for 24 hrs followed by 6-OHDA addition measured after 24 hrs by MTT assay relative to control; type: functional; conditions: PC-12, read-out: Survival; outline: as §1
[3] = target: T1, Amine oxidase [flavin-containing] A (Homo sapiens, UniProt P21397)
T1 sequence (P21397 whole entry): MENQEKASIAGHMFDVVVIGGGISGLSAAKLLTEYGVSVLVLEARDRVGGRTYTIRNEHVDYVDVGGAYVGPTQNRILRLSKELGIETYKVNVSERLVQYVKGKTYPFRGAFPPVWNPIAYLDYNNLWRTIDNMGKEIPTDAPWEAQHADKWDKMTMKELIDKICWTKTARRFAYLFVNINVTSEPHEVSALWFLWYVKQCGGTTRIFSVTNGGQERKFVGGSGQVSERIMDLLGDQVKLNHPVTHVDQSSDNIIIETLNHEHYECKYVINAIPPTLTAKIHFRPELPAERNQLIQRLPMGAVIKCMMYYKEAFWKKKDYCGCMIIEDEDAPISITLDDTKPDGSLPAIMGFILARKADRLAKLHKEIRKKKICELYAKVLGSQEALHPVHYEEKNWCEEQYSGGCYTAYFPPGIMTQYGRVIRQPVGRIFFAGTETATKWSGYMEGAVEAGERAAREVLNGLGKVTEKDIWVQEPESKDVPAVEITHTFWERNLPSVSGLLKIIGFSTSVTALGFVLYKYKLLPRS

[4] = Cytotoxicity against rat PC12 cells assessed as cell survival at 100 uM after 24 hrs by MTT assay relative to control; type: toxicity, PC-12; conditions: read-out: Survival
in vitro = conditions: PAMPA
[5] = Cytotoxicity against rat PC12 cells assessed as cell survival at 20 uM after 72 hrs by MTT assay relative to control; type: toxicity, PC-12; conditions: read-out: Survival
[6] = target: T1, Amine oxidase [flavin-containing] A; assay: Inhibition of recombinant human MAO-A using kynuramine as substrate assessed as decrease in 4-hydroxyquinoline production incubated for 20 mins by fluorescence spectrophotometry

Structure (SMILES): CC(=O)c1ccc(OCc2cccc(Cl)c2)cc1F
- viability at 20 µM [1]: 112%
- viability at 20 µM [2]: 133%
- IC50 [3]: > 100 µM
- viability at 24 h, 100 µM [4]: 108%

Structure (SMILES): CC(=O)c1ccc(OCc2ccc(Cl)cc2)cc1O
- viability at 20 µM [1]: 105%
- Papp at 16 h, 100 ug/ml (in vitro): 12.7 ×10⁻⁶ cm/s
- viability at 20 µM [2]: 144%
- IC50 [3]: 25.3 µM
- viability at 24 h, 100 µM [4]: 109%
- viability at 72 h, 20 µM [5]: 126%

Structure (SMILES): CC(=O)c1ccc(OCc2ccc(F)cc2)cc1F
- viability at 20 µM [1]: 114%
- viability at 20 µM [2]: 105%
- IC50 [3]: > 100 µM
- viability at 24 h, 100 µM [4]: 106%
- viability at 72 h, 20 µM [5]: 123%

Structure (SMILES): CC(=O)c1cccc(OCc2ccc(Br)cc2)c1
- viability at 20 µM [1]: 105%
- viability at 20 µM [2]: 109%
- IC50 [3]: 53.7 µM
- viability at 24 h, 100 µM [4]: 122%
- viability at 72 h, 20 µM [5]: 107%

Structure (SMILES): O=c1ccoc2cc(OCc3cccc(Cl)c3)ccc12
- viability at 20 µM [1]: 101%
- viability at 20 µM [2]: 117%
- IC50 [3]: 23.6 µM
- viability at 24 h, 100 µM [4]: 73.5%
- viability at 72 h, 20 µM [5]: 119%

Structure (SMILES): CC(=O)c1ccc(OCc2cccc(F)c2)cc1F
- viability at 20 µM [1]: 109%
- viability at 20 µM [2]: 116%
- IC50 [3]: > 100 µM
- viability at 24 h, 100 µM [4]: 118%
- viability at 72 h, 20 µM [5]: 119%

Structure (SMILES): O=c1ccoc2ccc(OCc3ccc(Cl)cc3)cc12
- viability at 20 µM [1]: 115%
- viability at 20 µM [2]: 122%
- IC50 [3]: 4.52 µM
- viability at 24 h, 100 µM [4]: 85%
- viability at 72 h, 20 µM [5]: 108%

Structure (SMILES): Cc1c(C)c2ccc(OCc3cccc(F)c3)cc2oc1=O
- viability at 20 µM [1]: 115%
- viability at 20 µM [2]: 130%
- viability at 24 h, 100 µM [4]: 109%
- viability at 72 h, 20 µM [5]: 108%

Structure (SMILES): O=C1OCc2cc(OCc3ccc(Cl)cc3)ccc21
- viability at 20 µM [1]: 113%
- viability at 20 µM [2]: 137%
- IC50 [3]: 3.61 µM
- viability at 24 h, 100 µM [4]: 86.7%
- viability at 72 h, 20 µM [5]: 85.7%

Structure (SMILES): CC(=O)c1ccc(OCc2cccc(Cl)c2)cc1
- viability at 20 µM [1]: 95.8%
- viability at 20 µM [2]: 123%
- IC50 [3]: 88.4 µM
- viability at 24 h, 100 µM [4]: 118%
- viability at 72 h, 20 µM [5]: 116%

Structure (SMILES): CC(=O)c1ccc(OCc2cccc(Cl)c2)cc1O
- viability at 20 µM [1]: 93.3%
- viability at 20 µM [2]: 134%
- IC50 [6]: 17.7 µM
- IC50 [3]: 48 µM
- viability at 24 h, 100 µM [4]: 110%
- viability at 72 h, 20 µM [5]: 112%

Structure (SMILES): O=C1CCc2ccc(OCc3cccc(Cl)c3)cc2N1
- viability at 20 µM [1]: 110%
- viability at 20 µM [2]: 121%
- IC50 [3]: > 100 µM
- viability at 24 h, 100 µM [4]: 76.1%
- viability at 72 h, 20 µM [5]: 97.2%

Structure (SMILES): O=C1OCc2cc(OCc3ccc(C(F)(F)F)cc3)ccc21
- viability at 20 µM [1]: 111%
- viability at 20 µM [2]: 125%
- IC50 [3]: 9.24 µM
- viability at 72 h, 20 µM [5]: 87.2%

Structure (SMILES): O=c1ccoc2cc(OCc3ccc(F)cc3)ccc12
- viability at 20 µM [1]: 115%
- viability at 20 µM [2]: 124%
- IC50 [3]: 18.5 µM
- viability at 24 h, 100 µM [4]: 72.9%
- viability at 72 h, 20 µM [5]: 119%

Structure (SMILES): O=C1CCCc2cc(OCc3ccc(Cl)cc3)ccc21
- viability at 20 µM [1]: 110%
- viability at 20 µM [2]: 127%
- IC50 [3]: 0.34 µM
- viability at 24 h, 100 µM [4]: 91.2%
- viability at 72 h, 20 µM [5]: 129%

Structure (SMILES): CC(=O)c1ccc(OCc2ccc(Cl)cc2)cc1F
- viability at 20 µM [1]: 101%
- viability at 20 µM [2]: 142%
- IC50 [3]: 89 µM
- viability at 24 h, 100 µM [4]: 105%
- viability at 72 h, 20 µM [5]: 113%

Structure (SMILES): CC(=O)c1cccc(OCc2ccc(Cl)cc2)c1
- viability at 20 µM [1]: 109%
- viability at 20 µM [2]: 132%
- viability at 24 h, 100 µM [4]: 117%
- viability at 72 h, 20 µM [5]: 102%

Structure (SMILES): O=c1ccoc2ccc(OCc3ccc(F)cc3)cc12
- viability at 20 µM [1]: 106%
- viability at 20 µM [2]: 115%
- IC50 [3]: 13.6 µM
- viability at 24 h, 100 µM [4]: 85.2%
- viability at 72 h, 20 µM [5]: 109%

Structure (SMILES): CC(=O)c1ccc(OCc2ccc(F)cc2)cc1O
- viability at 20 µM [1]: 98.3%
- Papp at 16 h, 100 ug/ml (in vitro): 13.5 ×10⁻⁶ cm/s
- viability at 20 µM [2]: 144%
- IC50 [6]: 3.7 µM
- IC50 [3]: 43.4 µM
- viability at 24 h, 100 µM [4]: 101%
- viability at 72 h, 20 µM [5]: 109%

Structure (SMILES): Cc1c(C)c2ccc(OCc3ccc(Cl)cc3)cc2oc1=O
- viability at 20 µM [1]: 119%
- viability at 20 µM [2]: 114%
- viability at 24 h, 100 µM [4]: 106%
- viability at 72 h, 20 µM [5]: 104%

Structure (SMILES): CC1(C)CC(=O)c2ccc(OCc3ccc(F)cc3)cc2O1
- viability at 20 µM [1]: 111%
- Papp at 16 h, 100 ug/ml (in vitro): 9.71 ×10⁻⁶ cm/s
- viability at 20 µM [2]: 148%
- IC50 [3]: > 100 µM
- viability at 24 h, 100 µM [4]: 96.2%
- viability at 72 h, 20 µM [5]: 122%

Structure (SMILES): O=C1CCOc2cc(OCc3ccc(Cl)cc3)ccc21
- viability at 20 µM [1]: 111%
- viability at 20 µM [2]: 143%
- viability at 24 h, 100 µM [4]: 98.6%
- viability at 72 h, 20 µM [5]: 115%

Structure (SMILES): O=c1ccoc2cc(OCc3ccc(C(F)(F)F)cc3)ccc12
- viability at 20 µM [1]: 110%
- viability at 20 µM [2]: 123%
- IC50 [3]: 18.9 µM
- viability at 24 h, 100 µM [4]: 81.2%
- viability at 72 h, 20 µM [5]: 110%

Structure (SMILES): CC(=O)c1ccc(OCc2ccc(F)cc2)cc1
- viability at 20 µM [1]: 88.6%
- viability at 20 µM [2]: 116%
- IC50 [3]: > 100 µM
- viability at 24 h, 100 µM [4]: 105%
- viability at 72 h, 20 µM [5]: 123%

Structure (SMILES): CC1(C)CC(=O)c2ccc(OCc3ccc(Cl)cc3)cc2O1
- viability at 20 µM [1]: 108%
- viability at 20 µM [2]: 143%
- IC50 [3]: > 100 µM
- viability at 24 h, 100 µM [4]: 110%
- viability at 72 h, 20 µM [5]: 109%

Structure (SMILES): O=C1CCCc2cc(OCc3ccc(F)cc3)ccc21
- viability at 20 µM [1]: 95.9%
- viability at 20 µM [2]: 139%
- IC50 [3]: 1.29 µM
- viability at 24 h, 100 µM [4]: 83.3%

Structure (SMILES): C#CCN[C@@H]1CCc2ccccc21 [RASAGILINE]
- viability at 20 µM [1]: 109%
- viability at 20 µM [2]: 135%
- viability at 24 h, 100 µM [4]: 86.9%
- viability at 72 h, 20 µM [5]: 101%

Structure (SMILES): CC(=O)c1ccc(OCc2cccc(F)c2)cc1O
- viability at 20 µM [1]: 106%
- Papp at 16 h, 100 ug/ml (in vitro): 15.9 ×10⁻⁶ cm/s
- viability at 20 µM [2]: 133%
- IC50 [6]: 50.7 µM
- IC50 [3]: > 100 µM
- viability at 24 h, 100 µM [4]: 107%
- viability at 72 h, 20 µM [5]: 115%

Structure (SMILES): Cc1c(C)c2ccc(OCc3ccc(F)c(F)c3)cc2oc1=O
- viability at 20 µM [1]: 117%
- viability at 20 µM [2]: 138%
- viability at 24 h, 100 µM [4]: 106%
- viability at 72 h, 20 µM [5]: 102%

Structure (SMILES): O=C1CCc2ccc(OCc3cccc(Br)c3)cc2N1
- viability at 20 µM [1]: 134%
- Papp at 16 h, 100 ug/ml (in vitro): 8.89 ×10⁻⁶ cm/s
- viability at 20 µM [2]: 112%
- IC50 [3]: 49.2 µM
- viability at 24 h, 100 µM [4]: 80.2%
- viability at 72 h, 20 µM [5]: 108%

Structure (SMILES): O=C1OCc2cc(OCc3ccc(F)cc3)ccc21
- viability at 20 µM [1]: 114%
- viability at 20 µM [2]: 116%
- IC50 [3]: 1.33 µM
- viability at 24 h, 100 µM [4]: 64.9%
- viability at 72 h, 20 µM [5]: 89.7%
